# High-throughput results: PubChem, several laboratories
# HCV core dimer = HCV core protein dimerization inhibition. TR-FRET GST/Flag-core106 dimerization, 1536-well. inhibition, % at 5 µM. 0.33% of 300,000 active;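 active = inhibition above the mean of all tested compounds plus 3 SD, set per screening campaign, cut at about 45% in these data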
#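 System: GST/Flag-tagged HCV core106 proteins. Incubation: compound-protein-antibody incubation 4 h at 22.5 °C. Technique: HTRF with 340 nm excitation, 617/671 nm emission. Medium: KF-containing HEPES buffer, pH 7.45, DTT, CHAPS, BSA. Read-out: inhibition (%) from 671 over 617 nm ratio. Also added: Eu(K)-anti-GST 90 ng/mL plus XL665-anti-Flag 1 µg/mL.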
# MEX-5 binding = C. elegans MEX-5 TCR-2 RNA binding activity; Q9XUB2; MEX-5/FITC-TCR2 RNA binding, fluorescence polarization; stronger effect = lower value; activity score (negative = inhibition of binding), % at 10 µM; 0.38% of 300,000 active;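 active = inhibition past about -25% in most replicates, and total fluorescence under double the plate's negative control median, limit read from the data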;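 note: 0% = DMSO and -100% = 5 µM competing unlabeled TCR2 RNA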
# Target sequence (Q9XUB2 whole entry, looked up): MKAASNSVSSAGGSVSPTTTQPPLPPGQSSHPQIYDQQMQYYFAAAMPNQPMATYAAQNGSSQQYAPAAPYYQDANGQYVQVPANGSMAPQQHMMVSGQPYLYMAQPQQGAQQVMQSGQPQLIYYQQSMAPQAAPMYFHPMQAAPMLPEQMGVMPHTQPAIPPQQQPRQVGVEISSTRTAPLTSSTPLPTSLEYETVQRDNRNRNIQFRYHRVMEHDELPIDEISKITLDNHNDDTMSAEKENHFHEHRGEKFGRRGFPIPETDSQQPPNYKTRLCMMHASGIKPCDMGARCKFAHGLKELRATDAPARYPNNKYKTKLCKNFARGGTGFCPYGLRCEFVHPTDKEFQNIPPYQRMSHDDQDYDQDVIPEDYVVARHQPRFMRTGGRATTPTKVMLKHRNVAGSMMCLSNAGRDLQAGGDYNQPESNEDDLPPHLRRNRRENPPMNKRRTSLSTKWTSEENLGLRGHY
# CendR NRP1 mod = modulators of CendR peptide binding to human neuropilin-1; O14786; inhibition, % at 25 µM; AID 602438; 0.85% of 360,000 active; FAM-RPARPAR peptide binding to NRP-1, fluorescence polarization;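 active = inhibition or corrected inhibition above about 18%, plus a signal ratio from 0.5 to 1.5, limit read from the data, passing the limit was not always enough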
# FID counter = fluorescent intercalator displacement, NS3 helicase counter-screen; DNA fluorescent intercalator displacement, fluorescence; inhibition, % at 7.9 µM; 0.17% of 290,000 active; in the data active = inhibition above about 37%;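 note: 0% = vehicle and 100% = reference compound; higher means more ethidium bromide displaced from hairpin DNA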
# The depositor's hits bear a star; ? = inconclusive; nt = no result shown. Rows were chosen to be rich in hits. Some 1.5% of all compounds tested hit in one or more screens of this group.
SMILES,HCV core dimer,MEX-5 binding,CendR NRP1 mod,FID counter
O=[N+]([O-])c1ccc(-c2cn3nc(-c4ccccc4)c(-c4ccccc4)nc3n2)cc1,4,-17,-93,-2
CCc1nnc(NC(=O)c2cc(-c3ccccn3)nc3ccccc23)s1,1,-3,3,-21
CCC(=O)Nc1cccc(C2=NOC3(C2)C[C@@H](C(N)=O)N(C(=O)CC)C3)c1 (stereo partly specified),-16,-2,9,nt
COc1ccc2c(c1)c1nc3ccccc3nc1n2Cc1ccc(OC(C)C)c(OC)c1,-4,-73*,-9,1
CNc1cccc(-c2cc(OC)c(OC)c(OC)c2)n1,nt,nt,0,nt
COc1ccccc1C(=O)N(CCC1CCCN1C)c1nc2ccccc2s1 (stereo unspecified),-1,2,-2,42*
Cc1ccc(NC(=O)c2ccc(-c3cc(Cl)ccc3Cl)o2)c(C)c1,nt,nt,-12,nt
COc1ccc2c(c1)c1nc3ccccc3nc1n2CC(=O)OC(C)C,0,?,47,-2
Nc1ccc2c(O)cc(S(=O)(=O)O)cc2c1,nt,nt,28*,nt
CCOc1ccc2c(c1)/C(=C(\C(Cl)=C(Cl)Cl)[N+](=O)[O-])N2,8,-44*,-14,0
O=C(N/N=C/c1cccnc1)c1cc(O)c(O)c(O)c1,-6,-31*,-10,-4
O=S(=O)(CC=CCS(=O)(=O)c1ccccc1)c1ccccc1,nt,nt,6,nt
CCCCC(O)(CCCC)C(=O)NN(C(=O)OC)c1ccccc1,0,-2,31*,-5
COC(=O)c1c(C)oc2ccc(N(C(=O)c3ccncc3)S(=O)(=O)c3ccc4ccccc4c3)cc12,11,3,4,-14
Nc1ccc(C(=O)Nc2cccc3ncccc23)cc1,-7,0,-11,2
C=CCn1c(=O)/c(=C\c2ccsc2)s/c1=C(/C#N)C(=O)NCCN1CCOCC1,2,-46*,-128,0
OC(c1ccc(F)cc1)c1nc(-c2ccc(F)c(Cl)c2)cs1 (stereo unspecified),nt,nt,-3,nt
O=C(COc1cccc([N+](=O)[O-])c1)N/N=C/c1ccco1,0,2,16,0
COc1ccc2c(c1)C(O)C(CO)C(C(=O)O)C2 (stereo unspecified),nt,nt,0,nt
CC1(C)Cc2c(c(-c3ccccc3Cl)[nH]c(=O)c2C#N)CO1,-6,0,2,-6
C#CCNC(=O)C[C@@H]1C[C@@]2(C(=O)OC)CCCCC=C2N(CCc2ccc(OC)c(OC)c2)C1=O,nt,nt,13,nt
O=C1C2CC=C(Cl)CC2C(=O)N1CN(Cc1ccco1)CN1C(=O)C2CC=C(Cl)CC2C1=O (stereo unspecified),80*,-11,0,-6
COc1cc(/C=C/C(=O)O)cc(S(=O)(=O)Nc2cc(S(=O)(=O)N3CCCCC3)ccc2Cl)c1OC,nt,nt,1,nt
CCCN(CCC)C(=O)c1cc(-c2ccc3c(c2)OCO3)nc2ccccc12,56*,-1,-9,-19
CC(C(=O)OCC(=O)Nc1ccc2c(c1)OCO2)N1C(=O)c2ccccc2C1=O (stereo unspecified),11,2,22*,-9
SMILES,HCV core dimer,MEX-5 binding,CendR NRP1 mod,FID counter
O=S(=O)(c1cccc2nsnc12)N1CCN(Cc2ccccc2)CC1,2,-3,19*,-8
O=C(CCCN1C(=O)/C(=C\c2cccs2)SC1=S)Nc1ccc(C(=O)O)cc1,-2,-2,3,-21
Cc1cccc(C(=O)O/N=C(\N)c2ccc(Cl)cc2)c1,-2,-1,10,-5
COC(=O)[C@H](CCSC)NC(=O)Nc1ccc(OC)c(Cl)c1,0,-1,24*,0
NC(=S)N=Nc1ccc(NN=C(N)N)cc1,-20,-53*,17,36
Cc1cnc(C=NNC(N)=S)c2cccc(N)c12,nt,nt,26*,nt
O=C(Cc1ccccc1)NNc1c2ccccc2nc2ccccc12,-24,2,0,1
COc1ccc(/C=C/C(=O)OCC(=O)Nc2ccc3c(c2)OCO3)cc1,nt,nt,21*,nt
CC(C)(C)c1cc(C2COC(=O)COCCOCC(=O)OCCOCCO2)cc(C(C)(C)C)c1O (stereo unspecified),nt,nt,4,nt
CC1CC(C)CN(S(=O)(=O)c2ccc(C(=O)OCC(=O)Nc3ccccc3)cc2)C1 (stereo unspecified),nt,nt,0,nt
OC(CNCc1ccccc1)c1ccccc1 (stereo unspecified),-2,0,0,-1
CCCCN(CCCC)Cc1cc(=O)oc2cc(OC)c(Cl)cc12,nt,nt,2,nt
COc1cc(Nc2cccc(-c3ccccc3)n2)cc(OC)c1OC,nt,nt,30*,nt
CCOC(=O)c1c(NC(=O)Cc2ccccc2)sc2c1CC(C)(C)NC2(C)C,-4,2,-2,24
CCNC(=O)NC(=O)CSc1ccccc1F,1,1,35*,-4
CC(C)N1CCc2c(sc(NC(=O)CCS(=O)(=O)c3ccccc3)c2C(N)=O)C1,-8,2,25*,5
COc1ccc(Cn2c3ccc(OC)cc3c3nc4ccccc4nc32)cc1,1,-39*,49*,-2
CCOc1ccc(OCC)c(NC(=O)C2CCN(S(=O)(=O)c3cnc[nH]3)CC2)c1,-1,0,21*,-10
Cc1cc(CNCCN(C)C)c(C)n1-c1cc(S(=O)(=O)N2CCOCC2)ccc1N1CCCC1,nt,nt,-3,nt
CCOC(=O)/C(=C/c1ccc(N2CCC(c3ccccc3)=N2)cc1)C(C)=O,nt,-33*,-29,2
C/C=C(/C)C(=O)O[C@@H]1c2cc(OC)c(OC)c(OC)c2-c2c(cc3c(c2OC)OCO3)C[C@H](C)[C@]1(C)O,-6,4,28*,nt
Oc1ccc(/C=N/N(c2ccccc2)c2ccccc2)c(O)c1O,52*,-2,3,-23
O=C(C[C@H]1C/C=C\C[C@H](Cc2ccc(F)cc2)C(=O)O[C@@H](c2ccccc2)CNC1=O)NCCO,nt,nt,22*,nt
C/C=C/C=C\C(=O)Nc1cccc(C2=NOC3(C2)C[C@H](C(N)=O)N(C(=O)/C=C/C)C3)c1 (stereo partly specified),48*,0,-16,nt
O=C1Nc2ccccc2C12OCCO2,3,-2,35*,-5
SMILES,HCV core dimer,MEX-5 binding,CendR NRP1 mod,FID counter
CC(C)C[C@H]1CN(CCCC[C@@H]2CNC(=O)C(=O)N2CC2CCCCC2)C(=O)C(=O)N1CCc1ccccc1,nt,nt,-12,nt
CC1C(=O)N(Cc2cn(CCC3OCCCO3)nn2)CCS(=O)(=O)N1Cc1ccc(-c2ccc(Cl)nc2)cc1 (stereo unspecified),nt,nt,4,nt
CCOc1ccc(-c2cc(C(=O)NCCCN3CCOCC3)c3ccccc3n2)cc1,-1,3,1,19
COc1cc(CNCCO)cc(Br)c1OCc1ccccc1Cl,-3,1,-17,36
Cc1ccc(C2(c3noc(CN(C)Cc4cnn(C)c4)n3)CCCC2)cc1,-2,4,34*,-26
CN(C)c1ccc(/C=N/N(CCC(=O)NC(C)(C)C)C2=NS(=O)(=O)c3ccccc32)cc1,1,-53*,-59,-13
CC(=O)c1ccc(-c2cnc3c(NC=O)cc(-c4cnn(C)c4)cn23)cc1,nt,nt,-24,nt
